Hits are enriched below; roughly 1.9% of the tested compounds scored in any of these assays.
M5 PAM: positive allosteric modulators of human muscarinic M5 receptor; P08912; CHO-K1 hM5, Fluo-8 calcium, ACh EC20 PAM; 0% = ACh EC20, 100% = ACh EC100; activation, % at 3 µM; hit rate 0.3% among 360,000; AID 624038;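 active = activation above the run cutoff, the mean activation of all test compounds plus 3 SD, cut at about 18% in these data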
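Measured by: Fluo-8 calcium fluorescence; material: human M5 receptor in CHO-K1 cells; schedule: Post-acetylcholine fluorescence recording 140 s; benchmarks: low control EC20 acetylcholine (0%), high control EC100 acetylcholine (100%); read-out: Max/basal fluorescence ratio as % of EC20–EC100 ACh window; compound: single dose, 3 µM nominal final test concentration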
CHRM5 antagonist: antagonists of human muscarinic M5 receptor (CHRM5); P08912; CHO-hM5 cells, Fluo-8 calcium fluorescence, ACh EC80; inhibition, % at 3 µM; hit rate 0.59% among 360,000; AID 624040;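 active = inhibition above a per-plate cutoff, the mean of that plate's test compounds plus 3 SD, cut at about 27% in these data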;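 note: 0% = acetylcholine EC80 with DMSO and 100% = DMSO without agonist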
CHRM4 PAM: positive allosteric modulators of human muscarinic M4 receptor; P08173; CHO-K1 hM4/Gqi5, Fluo-8 calcium fluorescence, ACh EC20; 0% = ACh EC20, 100% = maximal ACh; activation, % at 3 µM; hit rate 0.4% among 360,000;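 active = activation above its plate's cutoff, the mean activation of sample wells plus 3 SD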
Target sequence (P08173 whole entry, looked up): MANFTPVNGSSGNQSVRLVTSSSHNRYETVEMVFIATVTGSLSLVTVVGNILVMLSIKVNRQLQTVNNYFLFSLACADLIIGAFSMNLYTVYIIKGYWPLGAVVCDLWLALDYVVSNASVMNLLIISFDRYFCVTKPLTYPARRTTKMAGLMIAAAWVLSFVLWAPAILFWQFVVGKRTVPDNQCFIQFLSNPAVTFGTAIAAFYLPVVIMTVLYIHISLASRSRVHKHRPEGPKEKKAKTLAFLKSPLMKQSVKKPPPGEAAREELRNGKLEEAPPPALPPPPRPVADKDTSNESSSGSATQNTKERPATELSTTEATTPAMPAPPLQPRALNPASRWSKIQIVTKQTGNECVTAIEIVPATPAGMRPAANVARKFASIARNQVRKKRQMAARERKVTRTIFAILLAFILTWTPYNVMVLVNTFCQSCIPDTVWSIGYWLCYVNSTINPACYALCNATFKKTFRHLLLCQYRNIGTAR
CHRM4 agonist: agonists of human muscarinic M4 receptor (CHRM4). P08173. CHO-K1 hM4/Gqi5, Fluo-8 calcium fluorescence; vehicle 0%, full acetylcholine response 100%. activation, % at 3 µM. hit rate 0.14% among 360,000;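 active = activation above the run mean over all test wells plus 3 SD, cut at about 32% in these data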;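 note: peak over basal fluorescence ratio per well then scaled between controls; 0% = DMSO wells and 100% = acetylcholine at EC100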
CHRM5 agonist: CHRM5 agonism in calcium assay. activation, % at 3 µM. hit rate 0.19% among 360,000. CHO-K1 hM5 cells, Fluo-8 calcium fluorescence; 0% DMSO wells, 100% maximal acetylcholine response. AID 624037. P08912;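 active = activation above the run's mean over test compounds plus 3 SD, cut at about 23% in these data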;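 note: signal is peak over basal fluorescence ratio across the kinetic read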
M4 antag: antagonists of human muscarinic M4 receptor (CHRM4) | P08173 | CHO-hM4 cells, ACh EC80, Fluo-8 calcium fluorescence | inhibition, % at 3 µM | hit rate 0.73% among 360,000 | AID 624125;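 active = inhibition above its plate's cutoff, the mean inhibition of sample wells plus 3 SD, cut at about 27% in these data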;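 note: 0% = acetylcholine EC80 with DMSO and 100% = DMSO without agonist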
* marks the source's active call; other numbers are inactive results.

SMILES	M5 PAM	CHRM5 antagonist	CHRM4 PAM	CHRM4 agonist	CHRM5 agonist	M4 antag
Brc1ccc(CN2CCCCCC2)cc1	4	6	4	1	-12	1
Cc1cccc(COC[C@H](Cc2ccccc2)N2CCN(C(=O)c3cc(Cl)cc(Cl)c3)CCC2=O)c1	-7	-3	-3	0	-1	-9
O=[N+]([O-])c1ccc(S(=O)(=O)NN=CCCc2ccccc2)cc1	3	22	5	0	0	-4
Cc1c(C(=O)NCc2ccc3c(c2)OCO3)oc2ccc(Br)cc12	-6	12	3	-1	-3	2
CC(C)(C)C(O)(CC#CCN1CCCC1)c1ccccc1 (stereo not drawn)	-33	34*	-22	1	-13	22
COc1ccc(/C=N/NC(=O)c2cc(=O)[nH]c3ccccc23)cc1OC	-1	-9	18	3	-4	-1
CCN(CC)C(=O)c1[nH]cnc1C(=O)NCC(=O)OCc1ccccc1	-29	27*	-12	24	3	24
N=c1c(S(=O)(=O)c2ccc(Cl)cc2)cc2c(=O)n3ccccc3nc2n1C1CCCC1	0	6	-2	0	-4	-1
Cc1ccc(NC(=O)CCNC(=O)c2ccco2)cc1F	-1	13	3	0	-2	4
CC(C)(C)n1cnc2cc(NCc3ccc(Br)cc3)ccc21	-6	27*	-3	3	-4	-1
CCn1c(=O)n(CCc2ccccc2)c(=O)c2c3c(sc21)CCCC3	-1	1	3	-1	-2	-2
COc1ccc(NC(=O)CN2C(=O)NC(C)(Cc3ccc(OC)c(OC)c3)C2=O)cc1 (stereo not drawn)	2	-1	11	1	-1	-4
Cc1ccccc1C(=O)N/N=C/c1ccc(Sc2ccccn2)o1	24*	23	4	2	2	-1
Cc1ccc(-c2nc3ccc(Br)cn3c2Cc2cccc(F)c2)cc1	1	-4	1	-2	1	-4
Cc1cccc(OC(=O)n2c(=S)oc3cc(Cl)ccc32)c1	0	-4	30*	4	-1	22
COc1ccccc1OCC(=O)Nc1ccc(CSc2ccccc2)cc1C	49*	0	7	0	12	1
Cc1ccnn1CC(=O)N/N=C/c1cn[nH]c1-c1ccc(F)cc1	-3	0	-20	0	-1	-8
COc1ccc(S(=O)(=O)NC2CC(C)(C)NC(C)(C)C2)cc1	-2	7	4	1	-6	-2
COc1ccc(C(=O)/C=C2\Sc3ccccc3N2C)cc1	6	1	5	1	-4	-2
CC1CCN(c2ccc3c(c2)S(=O)(=O)c2cccc(C(=O)NC[C@@H]4CCCO4)c2C3=O)CC1	-30	24	-14	28	12	16
Cc1cccc(C(=O)C2CCN(S(=O)(=O)c3cccc(C(=O)O)c3)CC2)c1	-5	16	-1	1	-3	2
CN1CCN2c3ccccc3Cc3ccccc3C2C1 (stereo not drawn)	-19	45*	-16	0	-2	17
Cc1noc(C)c1C(=O)N1CCC1(C)C(=O)NS(=O)(=O)c1ccccc1C(F)(F)F (stereo not drawn)	0	-2	2	0	1	0
CC(C)CNc1nc(N)c([N+](=O)[O-])c(NCC2CCCO2)n1 (stereo not drawn)	11	-6	35*	2	-1	1
COC(=O)c1c(N)n(CCCN2CCOCC2)c2nc3ccccc3nc12	-12	10	-2	1	0	4
SMILES	M5 PAM	CHRM5 antagonist	CHRM4 PAM	CHRM4 agonist	CHRM5 agonist	M4 antag
Cc1ccc(-n2nc3c(=O)n(CC(=O)NC(C)CCc4ccccc4)nc(C)c3c2C)cc1 (stereo not drawn)	5	-8	2	0	-5	-3
CCOC(=O)Cn1c(=N)n(CCOc2ccc3ccccc3c2)c2ccccc21	-21	10	-9	39*	6	9
CC(C)OCCCNc1ncnc2c1[nH]c1ccccc12	-28	30*	-12	24	5	13
Cc1cc(NC(=O)CCCN2C(=O)c3cccc4cccc(c34)C2=O)no1	15	4	19*	-1	-2	-28
Cc1ccc(-c2nc(C)sc2CC(=O)Nc2cccc(C)c2C)cc1	2	2	-5	1	-6	2
Cc1n[nH]c(C)c1CCCCOc1ccccc1[N+](=O)[O-]	-24	34*	-13	13	-6	13
CSC(=NS(=O)(=O)c1ccccc1)NNC(=O)c1c(-c2c(Cl)cccc2Cl)noc1C	-1	5	2	-1	0	0
Cc1ccccc1SCC(=O)OCC(=O)Nc1sccc1C(N)=O	-19	40*	-12	19	9	31*
O=C(CS(=O)(=O)c1ccc(F)cc1)NCCS(=O)(=O)c1ccccc1	0	2	2	1	-3	-14
O=C(COC(=O)c1cc([N+](=O)[O-])ccc1NCCO)Nc1ccc2c(c1)OCO2	-8	16	-5	4	0	-3
O=C(C[C@H]1C/C=C/CC[C@H](Cc2ccc(F)cc2)C(=O)O[C@H](c2ccccc2)CNC1=O)NCCO	-3	5	2	1	-1	2
COc1ccc(C(C)(O)c2nc(-c3cnc4ccccc4c3)cs2)cc1 (stereo not drawn)	-8	-2	-3	7	1	-13
Cn1c(SCC(N)=O)nnc1-c1ccc(S(=O)(=O)N2CCCC2)cc1	-2	10	0	2	-4	-4
Cc1ccccc1NC(=O)CCC(=O)N/N=C/c1ccc(F)cc1	5	4	25*	4	-3	-15
Oc1ccc(Nc2nc(-c3ccc(O)cc3)cs2)cc1	12	0	34*	0	1	-2
COc1ccc(Nc2c(C3CC3)nc3nc(C)cc(C)n23)cc1	4	-3	28*	-2	3	-12
O=C(OCCC12CC3CC(CC(C3)C1)C2)c1ccc(NCc2cc(O)ccc2O)cc1	27*	-2	12	2	21	6
CC1=C(C(=O)N2CCCC(N3CCN(c4cccc(C(F)(F)F)c4)CC3)C2)OCCO1 (stereo not drawn)	1	2	9	4	-3	-4
Cc1cccc(CSc2nncc(=O)[nH]2)c1	-4	-5	15*	1	1	-14
O=C1C=CC(=O)N1c1ccc2c(c1)Cc1cc(F)ccc1-2	10	-3	-8	8	-2	37*
CCCCCc1ccc(OCCOCCn2c[n+](C)c3ccccc32)c(CCCCC)c1	-10	21	-19	2	-10	58*
COC(=O)C1=C(C)OC(N)=C(C#N)C1c1cc2cc(C)ccc2nc1Cl (stereo not drawn)	-19	23	-9	22	26*	8

Screening data deposited in PubChem by The Scripps Research Institute Molecular Screening Center.
